This passage reports GI50, inhibition and IC50 results from ChEMBL document CHEMBL3588853, “Synthesis, biological evaluation, and molecular docking studies of novel 1-benzene acyl-2-(1-methylindol-3-yl)-benzimidazole derivatives as potential tubulin polymerization inhibitors” (Eur J Med Chem, 2015).

pIC50: −log10 of the molar value.

In experiment [1] the test system is MCF7. Briefly: Growth inhibition of human MCF7 cells assessed as inhibition of cell proliferation after 24 hrs by MTT assay. Format: functional. The conditions noted are these: MCF7, 24 h. In short, it runs like this: (§1)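 Cells seeded at (1–5) × 10^3 per well and grown 12 h at 37 °C. Compounds added at increasing concentrations in medium with 10% FBS for 24 h. MTT dye then added, followed by 3–4 h at 37 °C. Medium discarded, formazan dissolved in DMSO and plate read. GI50 calculated relative to DMSO-treated control wells.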
In general terms: Tetrazolium assays rely on reduction of a dye to a coloured formazan, in cell work by metabolically active cells.

Experiment [2] concerns A549. Briefly: Growth inhibition of human A549 cells assessed as inhibition of cell proliferation after 24 hrs by MTT assay. Format: functional. As to conditions: A549, 24 h. In short, it runs like this: as §1
For experiment [3], the system named is HepG2. The experiment can be described thus: Growth inhibition of human HepG2 cells assessed as inhibition of cell proliferation after 24 hrs by MTT assay. The conditions noted are these: HepG2, 24 h. Format: functional. The method, boiled down: as §1
For experiment [4], the target named is Tubulin (Bos taurus) (UniProt Q6B856+Q862F3). The conditions noted are these: at 5 µM.
Experiment [5] concerns the target Tubulin (Bos taurus, UniProt Q6B856+Q862F3). The experiment can be described thus: Inhibition of bovine brain tubulin polymerization extent after 20 mins by turbidimetrically.

Sequence of Tubulin (Q6B856 whole entry): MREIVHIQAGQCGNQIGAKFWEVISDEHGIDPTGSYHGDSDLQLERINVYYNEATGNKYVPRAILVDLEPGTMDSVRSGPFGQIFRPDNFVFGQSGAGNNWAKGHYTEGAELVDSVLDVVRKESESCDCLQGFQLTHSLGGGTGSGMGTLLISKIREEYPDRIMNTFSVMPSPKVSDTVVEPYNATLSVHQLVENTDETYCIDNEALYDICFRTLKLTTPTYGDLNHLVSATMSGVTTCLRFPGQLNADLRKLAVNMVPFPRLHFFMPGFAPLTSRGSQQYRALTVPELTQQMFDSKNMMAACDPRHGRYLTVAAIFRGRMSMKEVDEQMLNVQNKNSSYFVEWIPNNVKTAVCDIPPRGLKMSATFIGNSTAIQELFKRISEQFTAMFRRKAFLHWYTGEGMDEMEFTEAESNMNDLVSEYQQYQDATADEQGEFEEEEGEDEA
Sequence of Tubulin (Q862F3 whole entry): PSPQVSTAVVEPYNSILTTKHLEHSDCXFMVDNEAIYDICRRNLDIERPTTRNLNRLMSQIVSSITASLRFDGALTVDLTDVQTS

With `COc1ccc(/C=C\c2cc(OC)c(OC)c(OC)c2)cc1O` [COMBRETASTATIN A4], the figures for the GI50 in experiment [1], in experiment [2] and in experiment [3] were 9.4 µM, 2.8 µM and 7.4 µM, respectively. In experiment [4], this compound returned an inhibition of 93%.
`COc1ccc(C(=O)n2c(-c3cn(C)c4ccccc34)nc3ccccc32)cc1`: the GI50 in experiment [1] came to 16.3 µM; in experiment [2] it was 10.4 µM; in experiment [3] it was 15.2 µM. Further, the pIC50 in experiment [5] is 5.34. In experiment [4], this compound gave an inhibition of 80%.
The like results for `COc1ccc(C(=O)n2c(-c3cn(C)c4ccc(Br)cc34)nc3ccccc32)cc1` were, in that order, 19.2 µM, 11.3 µM, 18.9 µM, 5.20 and 75%.
`COc1ccc2c(c1)c(-c1nc3ccccc3n1C(=O)c1cccc(Br)c1)cn2C`: the GI50 was found to be 52.7 µM in experiment [1], 24.8 µM in experiment [2] and 51.3 µM in experiment [3]. Further, the pIC50 in experiment [5] is 4.53. The inhibition in experiment [4] came out at 57%.
Turning to `Cn1cc(-c2nc3ccccc3n2C(=O)c2ccccc2)c2ccccc21`, the concentration for 50% growth inhibition (GI50) in experiment [1] was 43.7 µM; in experiment [2], 19.6 µM; in experiment [3], 42.3 µM. The compound further gave a negative-log IC50 (pIC50) in experiment [5] of 4.62. For the same compound, in experiment [4], the inhibition came out at 61%.
Consider `Cn1cc(-c2nc3ccccc3n2C(=O)c2cccc(Br)c2)c2cc(Br)ccc21`, for which the GI50 in experiment [1] stood at 68.2 µM; in experiment [2], 38.5 µM; in experiment [3], 67.3 µM. In experiment [5], this compound gave a negative logarithm of the IC50 (pIC50) of 4.40. In experiment [4], the inhibition came out at 51%.
The like results for `COc1cc(C(=O)n2c(-c3cn(C)c4ccc(Br)cc34)nc3ccccc32)cc(OC)c1OC` were, in that order, 9.7 µM, 3 µM, 8.2 µM, 5.70 and 91%.
As to `COc1cc2c(c(OC)c1OC)-c1ccc(OC)c(=O)cc1[C@@H](NC(C)=O)CC2` [COLCHICINE], the GI50 in experiment [1] stood at 13.5 µM; in experiment [2] it was 4.4 µM; in experiment [3], 10.5 µM.
In the case of `Cn1cc(-c2nc3ccccc3n2C(=O)c2ccccc2Br)c2ccccc21`, the GI50 came out at 70.1 µM in experiment [1], 43.2 µM in experiment [2] and 68.2 µM in experiment [3]. For the same compound, the pIC50 in experiment [5] is 4.37. This compound returned an inhibition in experiment [4] of 50%.
Regarding `COc1ccc2c(c1)c(-c1nc3ccccc3n1C(=O)c1ccccc1)cn2C`, the GI50 in experiment [1] amounted to 38.4 µM; in experiment [2], 16.7 µM; in experiment [3], 37.9 µM. Further, in experiment [5], the pIC50 was 4.71. Further, the inhibition in experiment [4] turned out to be 64%.
`COc1ccc2c(c1)c(-c1nc3ccccc3n1C(=O)c1ccc(OC)c(OC)c1)cn2C`: the GI50 in experiment [1] worked out at 6.3 µM; in experiment [2], 2.7 µM; in experiment [3], 5.1 µM. In experiment [5], this compound gave a pIC50 of 5.77. Besides, the inhibition in experiment [4] was found to be 94%.
In the case of `COc1cccc(C(=O)n2c(-c3cn(C)c4ccc(Br)cc34)nc3ccccc32)c1`, the GI50 in experiment [1] was determined as 18.2 µM; in experiment [2], 10.8 µM; in experiment [3], 17.8 µM. In addition, in experiment [5], the pIC50 was 5.24. In experiment [4], this compound returned an inhibition of 78%.
The matching figures for `COc1cc(C(=O)n2c(-c3cn(C)c4ccccc34)nc3ccccc32)cc(OC)c1OC`: 5.4 µM, 2.6 µM, 4.3 µM, 5.80 and 95%.
The matching figures for `COc1ccc(C(=O)n2c(-c3cn(C)c4ccc(OC)cc34)nc3ccccc32)cc1`: 14.8 µM, 4.9 µM, 12.8 µM, 5.46 and 82%.
The like results for `COc1ccc2c(c1)c(-c1nc3ccccc3n1C(=O)c1ccccc1OC)cn2C` were, in that order, 23.9 µM, 11.9 µM, 23.6 µM, 5.08 and 73%.
In the case of `COc1ccc(C(=O)n2c(-c3cn(C)c4ccc(Br)cc34)nc3ccccc32)cc1OC`, the concentration for 50% growth inhibition (GI50) is 11.3 µM in experiment [1], 3.4 µM in experiment [2] and 9.7 µM in experiment [3]. For the same compound, the pIC50 in experiment [5] was 5.62. This compound also displayed an inhibition in experiment [4] of 85%.
The like results for `COc1ccc2c(c1)c(-c1nc3ccccc3n1C(=O)c1ccccc1Br)cn2C` were, in that order, 55.8 µM, 29.5 µM, 54.2 µM, 4.49 and 55%.
The like results for `COc1cccc(C(=O)n2c(-c3cn(C)c4ccc(OC)cc34)nc3ccccc32)c1` were, in that order, 14.6 µM, 4.6 µM, 11.7 µM, 5.48 and 84%.
Consider `Cn1cc(-c2nc3ccccc3n2C(=O)c2ccccc2Br)c2cc(Br)ccc21`, for which the GI50 in experiment [1] came to 73.6 µM; in experiment [2] it was 46.7 µM; in experiment [3], 72.1 µM. The same compound had a pIC50 in experiment [5] of 4.34. Moreover, the inhibition in experiment [4] came to 48%.
As to `Cn1cc(-c2nc3ccccc3n2C(=O)c2ccccc2)c2cc(Br)ccc21`, the GI50 amounted to 50.3 µM in experiment [1], 23.1 µM in experiment [2] and 48.1 µM in experiment [3]. For the same compound, the pIC50 in experiment [5] is 4.60. For the same compound, in experiment [4], the inhibition came to 60%.
On to `Cn1cc(-c2nc3ccccc3n2C(=O)c2cccc(Br)c2)c2ccccc21`, for which the 50% growth inhibitory concentration (GI50) in experiment [1] was found to be 63.4 µM; in experiment [2], 34.2 µM; in experiment [3], 61.4 µM. The compound also had a pIC50 in experiment [5] of 4.45. This compound also showed an inhibition in experiment [4] of 52%.
The matching figures for `COc1ccccc1C(=O)n1c(-c2cn(C)c3ccc(Br)cc23)nc2ccccc21`: 36.2 µM, 12.8 µM, 34.6 µM, 4.76 and 68%.
Take `COc1ccc(C(=O)n2c(-c3cn(C)c4ccccc34)nc3ccccc32)cc1OC`: the results for the GI50 in experiment [1], in experiment [2] and in experiment [3] were 10.2 µM, 3.1 µM and 8.4 µM, respectively. For the same compound, the negative-log IC50 (pIC50) in experiment [5] is 5.68. In experiment [4], this compound gave an inhibition of 87%.
In the case of `COc1ccccc1C(=O)n1c(-c2cn(C)c3ccccc23)nc2ccccc21`, the values for the GI50 in experiment [1], in experiment [2] and in experiment [3] were 32.1 µM, 12.3 µM and 31.8 µM, respectively. In experiment [5], the pIC50 is 4.80. Further, in experiment [4], the inhibition is 70%.
On to `COc1cccc(C(=O)n2c(-c3cn(C)c4ccccc34)nc3ccccc32)c1`, for which the GI50 stood at 15.7 µM in experiment [1], 10.2 µM in experiment [2] and 13.6 µM in experiment [3]. Besides, the pIC50 in experiment [5] was 5.36. This compound returned an inhibition in experiment [4] of 81%.

As a reminder, the GI50 is the concentration giving 50% growth inhibition. The term inhibition denotes the percentage by which the read-out fell short of the control. A high value points to a response far below the control. One may read the pIC50 as the IC50 on a negative log10 scale, so that one unit is a factor of ten. A higher pIC50 goes with a low IC50.
